The source of these data is ChEMBL document CHEMBL4513216, “Probing the Open Global Health Chemical Diversity Library for Multistage-Active Starting Points for Next-Generation Antimalarials” (ACS Infect Dis, 2020).

The structures appear in SMILES notation.

The nature of this data set: Toxicity liver stage against HepG2, at 10uM. The data set is classed as cell-based. More on the design: test concentration 10 uM, cell line HepG2-A16-CD81EGFP. Conditions: human, HepG2-A16-CD81EGFP cells; read-out: INHIBITION
In a few lines: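 Uninfected HepG2-A16-CD81EGFP cells, 3 × 10^3 per well, 1536-well, plated on prespotted compound at 10 μM final, parasite-free screening media added to match infected plates; puromycin 10 μM positive, DMSO 0.5% negative; run in parallel with 48 h PbLuc assay at 37 °C, 5% CO2; viability by CellTiter-Glo luminescence, normalized to controls.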
For the compound `CCOCCn1c(=O)[nH]c2cc(C(=O)N(C)Cc3ccno3)ccc21`, the cytotoxicity at 10 µM is -1.79%. As for `CCc1cnc(C)nc1NC(CC)c1cnn(C)c1` (centres undefined), the figure is -11.7%; as for `O=C(Nc1cccnc1N1CCSCC1)c1cc2c(s1)CCCCC2`, -3.25%; as for `CN(C)c1ncnc2c1CCN(C(=O)c1cccnc1)CC2`, -79.8%. As for `O=C(CN(Cc1ccco1)C1CC1)N1CCCCCC1`, the figure is -3.26%; as for `N[C@H]1CN(C(=O)c2ccccc2OCc2ccccc2)C[C@@H]1C1CC1`, -3.57%; as for `c1ccc(CN2CCc3ncnc(-c4ccsc4)c3CC2)nc1`, 3.91%. As for `O=C(CCc1ccsc1)Nc1cnccc1O`, the figure is 9.56%; as for `CC(C)c1nc(/C=C/c2cnn(-c3ccccc3)c2)ncc1C(=O)O`, -11.3%; as for `Cn1cccc1-c1cc(C(=O)N2CCCC2c2ccc(C(N)=O)s2)[nH]n1` (centres undefined), -1.33%. For the compound `Cc1nc(C)n(C2CCCN(C(=O)c3ccc(N(C)C)nn3)C2)n1` (centres undefined), the cytotoxicity at 10 µM came to 0.722%. Take `CC(C)c1cc(NCc2csc(C(C)C)n2)nc(N)n1`: the cytotoxicity at 10 µM is 19.8%. As for `CCO[C@H]1CCN(S(=O)(=O)c2cn(C)cn2)[C@H]1Cc1ccccc1`, the figure is 7.95%. With `Cc1ccc(C(=O)N2CCn3c(COCC4CC4)cnc3C2C)s1` (centres undefined), the cytotoxicity at 10 µM was 5.14%. As for `Cc1nc(CN2CCCN(C(=O)c3ccccn3)CC2)oc1C`, the figure is 0.289%; as for `Cc1cc(C)nc(C2CCN(C(=O)CCn3ncc4ccccc43)C2)n1` (centres undefined), -17.3%; as for `CNC(=O)CN1CCCC12CCN(C(=O)c1cccc(F)c1)CC2`, 6.62%. Consider `Cc1ccc(O[C@@H]2C[C@H]3CN(C(=O)c4cnccn4)CCN3C2)cc1`, for which the cytotoxicity at 10 µM is 1.12%.

Consider `Nc1nc(N)c2c(n1)OC1(COCCN(Cc3nccs3)C1)C2` (centres undefined), for which the cytotoxicity at 10 µM is -0.56%. As for `O=C(CCc1nc2cc(Br)cnc2[nH]1)NCc1cccnc1`, the figure is -0.874%; as for `Cc1ccc(C)c(S(=O)(=O)CCNC2CCc3ncnn3C2)c1` (centres undefined), -30.6%. Regarding `COc1c(C(=O)NCC(C)C)nnn1Cc1ccccc1`, the cytotoxicity at 10 µM turned out to be 12%.

Take `COCCCNC(=O)c1cc(-c2cnc(N3CCOCC3)nc2)cn1C`: the cytotoxicity at 10 µM was -69.8%. For `COc1ccc(OC)c(C2CCN(c3ccc4cc[nH]c4n3)C2)c1` (centres undefined), the cytotoxicity at 10 µM is -1.6%. To `c1ccc(OCC2C[C@@H]3[C@@H](C2)OCCN3Cc2ccoc2)nc1` (some centres undefined) belongs -0.514%. As for `CN(C)C[C@H]1OC[C@@H]2CCN(S(=O)(=O)c3ccccc3)C[C@@H]21`, the figure is 1.44%; as for `Cn1ccnc1CN1CCOC(Cn2cccn2)C1` (centres undefined), -6.07%; as for `O=C(CNc1ccccc1Cl)Nc1cc(-n2cnnn2)ccc1F`, -4.38%. Take `CC(=O)N1CCN(CC=C(C)C)CC1`: the cytotoxicity at 10 µM turned out to be 3.95%. Take `O=C1COc2ccc(Br)cc2CN1CC1CC1`: the cytotoxicity at 10 µM was -3.46%. As for `CCc1nc(CN2CCCN(C(=O)C3CCOC3)CC2)cs1` (centres undefined), the figure is 3.09%.

Consider `C[C@@H]1CN(S(=O)(=O)c2ccc(F)cc2Cl)C[C@]1(C)O`, for which the cytotoxicity at 10 µM is -2.83%. Take `CCCN1CCCC2(CCN(c3nccc(OC)n3)C2)C1=O` (centres undefined): the cytotoxicity at 10 µM was -4.74%. With `COC(=O)c1ccc2c(-c3ccnc(N[C@@H](C)CO)n3)c[nH]c2c1`, the cytotoxicity at 10 µM is -5.94%. `CN1CC(c2n[nH]c(=O)n2-c2cccc(Cl)c2)CC1=O` (centres undefined): the cytotoxicity at 10 µM is 3.24%. With `Cc1nc(CN(C)C2CCN(Cc3ccc4c(c3)CCC4)C2)no1` (centres undefined), the cytotoxicity at 10 µM is -18.2%. `O=C(COC1CCCCC1)Nc1ccn(Cc2cccnc2)n1`: the cytotoxicity at 10 µM was 5.17%. As for `COc1cn(-c2ccccc2)nc1C(=O)NCCCN1CCCC(C)C1` (centres undefined), the figure is -11.1%; as for `COCCC(=O)N1CCC2(COCc3cnc(N(C)C)nc32)C1` (centres undefined), -64.8%; as for `CCc1ccc(C(=O)N2CCCC(n3nc(C)nc3C)C2)o1` (centres undefined), -7.8%. With `NC(=O)c1cc2c(nc1Oc1ccc(CN3CCCC3)cc1F)CCC2`, the cytotoxicity at 10 µM was -3.62%.

Take `CCOC(=O)N1CCN(CC(=O)Nc2nnc(CC)s2)CC1`: the cytotoxicity at 10 µM was -8.94%.

Consider `Cc1nc(N2CCN(C(=O)c3ccccn3)CC2)c2c(n1)c(C)nn2C`, for which the cytotoxicity at 10 µM worked out at 5.06%. To `Cc1ccncc1NC(=O)C1CSc2ncc(C)c(=O)n2C1` (centres undefined) belongs -6.53%; to `Cc1ccc2c(c1)c(C)cc(=O)n2CCCN`, 1.14%; to `c1ccc(-c2noc([C@@H]3Cc4nc[nH]c4CN3)n2)cc1`, -4.26%. To `O=S(=O)(c1cc(F)ccc1N1CC(n2cccn2)C1)C(F)(F)F` belongs 11.3%; to `CCC(=O)N1CCN(c2ncnc3cc4c(cc23)OCCO4)CC1`, 10.2%. `CN1Cc2c(C(=O)N3CCOCC3)ncn2-c2ccccc2S1(=O)=O`: the cytotoxicity at 10 µM was -1.58%.

Consider `COc1ccc(NC(=O)CN2CCCCC2C2OCCO2)cc1` (centres undefined), for which the cytotoxicity at 10 µM worked out at 30.9%. To `CNS(=O)(=O)CC1CCCN1C(=O)c1cccc(Cl)c1` (centres undefined) belongs -1.5%. As for `Cc1ccc(NC(=O)CC2Cn3ncnc3NC2=O)cc1C` (centres undefined), the cytotoxicity at 10 µM was determined as 10.5%. Regarding `CCN1CC(COC(=O)c2cc(C)nn2CC)CC1=O` (centres undefined), the cytotoxicity at 10 µM was -3.37%. With `CN(Cc1ccccc1CN1CCCC1)c1ncnc2[nH]ccc12`, the cytotoxicity at 10 µM was found to be 8.53%. To `O=C(NCCN1CCOCC1)c1ccc(-n2ccc3ccccc32)s1` belongs -1.27%; to `CC(C)c1nccn1C1CCCN(C(=O)c2ccc3[nH]nnc3c2)C1` (centres undefined), 1.9%; to `O=C(NCC(F)(F)F)C(c1cccnc1)N1CCOCC1` (centres undefined), 1.51%. As for `COc1ncccc1CN1CC[C@@]2(O)CCN(C(=O)C3CCC3)C[C@H]2C1`, the figure is 9.31%; as for `CSc1ccc(C(O)CNS(=O)(=O)C2CC2)cc1` (centres undefined), -0.608%; as for `CC(C)NC(=O)c1nc2c(s1)CCCN2C(C)C`, -143%. To `CN(Cc1cccs1)C1CCC[C@@H]2CN(C(=O)c3cnccn3)C[C@H]12` (some centres undefined) belongs 16.7%; to `O=C(Nc1ccccc1)C1CCCN(C(=O)Cn2cncn2)C1` (centres undefined), 16.3%; to `COc1cccc2ccn(CC(=O)NCCC(C)C)c12`, -43.3%. In the case of `Cn1nccc1-c1nnn2c1COCC(CNCC1CC1)C2` (centres undefined), the cytotoxicity at 10 µM is -98.8%. To `COc1ccc(-n2ccc(C(=O)NCCN3CCCCC3C)n2)cc1` (centres undefined) belongs -8.43%. With `CC(C)n1cnnc1CN(C)CC1CCCNC1` (centres undefined), the cytotoxicity at 10 µM worked out at 3.05%. Consider `Cc1ccc(CCCC(=O)N2CC(=O)Nc3cccnc32)s1`, for which the cytotoxicity at 10 µM was -36.6%. To `O=C(NCC1(O)CCc2ccccc21)Nc1ccc2c(c1)OCO2` (centres undefined) belongs -11.2%; to `Cc1cccnc1C(=O)N1CCCC(Cc2cncc3ccccc23)C1` (centres undefined), -18%. As for `COc1cc(C)ccc1OCCC(=O)N1CCCC1Cn1cccn1` (centres undefined), the figure is -7.81%; as for `CC1CN(C(=O)c2cnn(-c3ccccn3)c2C(C)C)CC(C)(C)O1` (centres undefined), -3.09%. Consider `O=C1NCCCCC1NCc1csc(-c2ccsc2)n1` (centres undefined), for which the cytotoxicity at 10 µM came out at 3.27%.

`CC(=O)NCCNC(=O)NCc1ccc(Br)cc1Cl`: the cytotoxicity at 10 µM amounted to 5.19%. On to `COc1ncccc1CNC(=O)c1csc(Br)c1`, for which the cytotoxicity at 10 µM was -8.03%. As for `COCC(=O)N1CCCC1c1nccnc1Nc1ncccn1` (centres undefined), the figure is -2.69%; as for `CC(C)(C)c1csc(CCNC(=O)[C@H](c2ccccc2)n2cnnn2)n1`, 2.07%; as for `CC(C)(C)C(Cn1cccn1)NC(=O)c1ccco1` (centres undefined), -5.5%.

Take `CN(C)c1nccnc1C1CCN(C2CCCCC2O)CC1` (centres undefined): the cytotoxicity at 10 µM was 8.12%. `O=C(Nc1cccc(CN2CCOC2=O)c1)N1CCCC1`: the cytotoxicity at 10 µM was -3.54%. To `CN(C)CC1(O)CCCN(c2ccnc3c(C(F)(F)F)cccc23)C1` (centres undefined) belongs -4.55%; to `Cc1cc(CNc2cc(Cl)ccc2Cl)no1`, 18.9%. As for `Cc1csc(CNC(=O)NCC2(c3ccc4c(c3)OCO4)CC2)n1`, the figure is 0.0902%; as for `Cc1n[nH]c(=O)c2c(NC(=O)CN3CCOCC3)oc(C)c12`, -7.95%. As for `Cc1cccn2cc(C(=O)N3CCCN(CC4CC4)C(C(C)C)C3)nc12` (centres undefined), the figure is 1.46%; as for `CCc1ncc(CN(C)C2CCN(C(C)C)CC2)cn1`, -3.91%; as for `O=C(CCCc1ccccc1)Nc1cnc(N2CCOCC2)nc1`, -13.9%.

Take `O=C(Cn1cccnc1=O)NC(Cc1ccsc1)c1cccnc1` (centres undefined): the cytotoxicity at 10 µM was -25.7%. As for `CC(C)Cn1c2c(ccc1=O)CC(N)CC2` (centres undefined), the figure is 8.03%; as for `CC1CCN(C(=O)c2occc2COc2cccc(C#N)c2)CC1`, 0.106%; as for `CSC(C)C(=O)NCc1ccc(-n2cncn2)nc1` (centres undefined), 3.28%.

As for `COc1cc(F)ccc1N(C)Cc1ccccn1`, the cytotoxicity at 10 µM is -1.84%. To `Cc1cc(C(=O)N2CC(=O)Nc3cnccc32)c(Cl)cc1F` belongs 3.07%; to `O=C(O)c1cc(S(=O)(=O)Nc2cccc3c2OCCO3)ccc1F`, 12.3%. As for `CCCN1CCC(c2nc3ccc(-c4ccncc4)cn3n2)CC1`, the figure is -117%; as for `CCc1noc(CN(CC)C(=O)CC2C(=O)NCCN2CC=C(C)C)n1` (centres undefined), 2.24%; as for `CCN(C)c1ncnc2c1CCN(C(=O)c1ccoc1C)CC2`, -0.675%. As for `Cc1ccc(C)c(-n2cc(CN3CCOCC3)c(-c3ccccc3)n2)c1`, the figure is 13.1%; as for `c1cnc(NCc2noc3c2CN(c2cnccn2)CC3)nc1`, 0.774%. For `CCOCCCNC(=O)c1cccn1Cc1cccnc1`, the cytotoxicity at 10 µM is -43.8%.
